The values that follow come from ChEMBL document CHEMBL4229554, “Design and Characterization of Novel Covalent Bromodomain and Extra-Terminal Domain (BET) Inhibitors Targeting a Methionine” (J Med Chem, 2018).

Each structure is given as a SMILES string. The source made the active and inactive calls. The rule behind the calls is not given here.

For series [1], the target named is T1, Bromodomain-containing protein 4 (Homo sapiens, UniProt O60885). Put plainly: Inhibition of N-terminal His-tagged BRD4 (BD1) (unknown origin) using biotinylated tetra-acetylated histone H4 peptide after 30 mins by alpha-screen assay.
The target of series [2] is T1, Bromodomain-containing protein 4. Briefly: Inhibition of N-terminal His-tagged BRD4 (BD2) (unknown origin) using biotinylated tetra-acetylated histone H4 peptide after 30 mins by alpha-screen assay.
Series [3] has the same target. Put plainly: Inhibition of N-terminal His-tagged BRD4 (BD1/BD2) (unknown origin) using biotinylated tetra-acetylated histone H4 peptide after 30 mins by alpha-screen assay.
For series [4] the target is unchanged. Put plainly: Binding affinity to N-terminal His-tagged BRD4 (BD1) (unknown origin) assessed as change in melting temperature at 100 uM after 0.5 hrs by SYPRO orange protein staining-based thermal denaturation assay. In a few lines:
(§1)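 N-terminally His-tagged recombinant BRD4(BD1), 5 µM, incubated with 100 µM compound and 5X SYPRO Orange in 50 mM NaCl/50 mM HEPES pH 7.4 for 30 min or 4 h. Protein thermal shift melt gives ΔTm; more than one transition may be resolved.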

Series [5] shares this target. Briefly: Binding affinity to N-terminal His-tagged BRD4 (BD1) (unknown origin) assessed as change in melting temperature at 100 uM after 4 hrs by SYPRO orange protein staining-based thermal denaturation assay. In outline: as §1
The target is the same in series [6]. Briefly: Inhibition of N-terminal His-tagged BRD4 (BD1) (unknown origin) using biotinylated tetra-acetylated histone H4 peptide after 5 mins by alpha-screen assay. In outline:
(§2)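 AlphaScreen: N-terminally His-tagged BRD4(BD1) (20–200 nM) with biotinylated tetra-acetylated H4 peptide (3–75 nM) in 50 mM HEPES, 100 mM NaCl, 0.1% BSA, pH 7.4, under green light. Nickel-chelate acceptor and streptavidin donor beads at 2 µg/mL final, serially diluted compounds added. Luminescence read at 570 nm.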

Series [7] has the same target. Briefly: Inhibition of N-terminal His-tagged BRD4 (BD1) (unknown origin) using biotinylated tetra-acetylated histone H4 peptide after 1 hr by alpha-screen assay. In outline:
as §2

The target is the same in series [8]. Put plainly: Inhibition of N-terminal His-tagged BRD4 (BD1) (unknown origin) using biotinylated tetra-acetylated histone H4 peptide after 4 hrs by alpha-screen assay. In a few lines:
as §2

Series [9] has as its system MV4-11. Put plainly: Induction of apoptosis in human MV4-11 cells assessed as viable cells after 72 hrs by FITC annexin V-staining based flow cytometry (reference value: 96.4%). The series is classed as functional.
The test system of series [10] is MV4-11. Briefly: Induction of apoptosis in human MV4-11 cells assessed as early apoptotic cells after 72 hrs by FITC annexin V-staining based flow cytometry (reference value: 1.87%). The series is classed as functional.
In series [11] the test system is MV4-11. Briefly: Induction of apoptosis in human MV4-11 cells assessed as late apoptotic cells after 72 hrs by FITC annexin V-staining based flow cytometry (reference value: 1.53%). The series is classed as functional.
For series [12], the system named is MV4-11. Briefly: Induction of apoptosis in human MV4-11 cells assessed as necrotic cells after 72 hrs by FITC annexin V-staining based flow cytometry (reference value: 0.21%). The series is classed as functional.
The next series deals with PBMC. Put plainly: Cytotoxicity against human PBMC assessed as reduction in cell viability after 24 hrs by cell-titer 96 aqueous one solution reagent-based assay.
In series [13] the target is T1, Bromodomain-containing protein 4. Briefly: Ratio of IC50 for inhibition of N-terminal His-tagged BRD4 (BD1) (unknown origin) using biotinylated tetra-acetylated histone H4 peptide after 4 hrs by alpha-screen assay to IC50 for inhibition of N-terminal His-tagged BRD4(BD1) (unknown origin) using biotinylated tetra-acetylated histone H4 peptide after 5 mins by alpha-screen assay. In outline:
as §2

Series [14] deals with MV4-11. Put plainly: Antiproliferative activity against human MV4-11 cells preincubated for 24 hrs by followed by compound washout measured after 48 hrs post compound washout by cell-titer 96 aqueous one solution reagent-based assay. The series is classed as functional. In outline:
(§3)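 Washout format: MV4-11 plated at 25,000 cells/well with two-fold dilutions, triplicate wells. Cells treated 24 h, compound removed and cells washed twice with conditioned media. Growth continued 48 h in compound-free media. Read with CellTiter 96 AQueous One reagent, absorbance 490 nm, expressed as % of DMSO control.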

For series [15], the system named is MV4-11. Briefly: Antiproliferative activity against human MV4-11 cells incubated for 24 hrs followed by compound removal and further incubation for 48 hrs by cell-titer 96 aqueous one solution reagent-based assay. Format: functional. In a few lines:
as §3

`Cc1noc(C)c1-c1cc(N)c2ncn(Cc3ccccc3)c2c1`: the IC50 amounted to 20 nM in series [1]; 10 nM in [2]; 50 nM in series [3]; 17 nM in series [6]; 8 nM in series [7]; 19 nM in series [8]. For the same compound, the result in [4] and in series [5] was Active. Further, the Activity in the series on MV4-11 [9] is 17.6%; in the series with MV4-11 [10], 45%; in the series on MV4-11 [11] it was 24.2%; with MV4-11 [12] it was 13.3%; in the series on PBMC, “Non-Toxic”. The Ratio IC50 in series [13] is 1.
Take `Cc1noc(C)c1-c1cc(N)c2ncn(Cc3ccc(C4CO4)cc3)c2c1` (stereo not given): the IC50 in series [1] amounted to 50 nM; in series [2], 50 nM; in [3], 60 nM; in series [6] it was 274 nM; in series [7], 75 nM; in [8] it was 15 nM. In addition, the outcome (in series [4]; in [5]; with MV4-11 [14]; with MV4-11 [15]) was Active. Moreover, the Activity with MV4-11 [9] is on record as 12.5%; in the series with MV4-11 [10] it was 65.9%; in the series on MV4-11 [11], 19.6%; with MV4-11 [12], 2.05%; with PBMC it was “Non-Toxic”. Also, the Ratio IC50 in [13] was determined as 18.
